# Measured values from ChEMBL document CHEMBL2062416, “Synthesis and biological evaluation of some novel 1-indanone thiazolylhydrazone derivatives as anti-Trypanosoma cruzi agents” (Eur J Med Chem, 2012).
# Legend:
# Trypanosoma cruzi [1] = test: Trypanocidal activity against bloodstream trypomastigotes of Trypanosoma cruzi infected in mouse blood assessed as lytic effect after 24 hrs; type: functional, organism-based
# In short: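 Blood from infected CF1 mice (Tulahuen, Tul 2) diluted to 1.5×10^6 trypomastigotes/mL; compounds 0.30–350 µM, duplicates, 24 h. Live parasites counted in Neubauer chamber; %I = [1−CDt/CDc]×100 versus untreated. IC50 by linear regression of %I on log concentration. Means ± SD of three experiments.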
# Vero = test: Cytotoxicity against african green monkey Vero cells up to 100 uM after 24 hrs by MTT assay; type: cell-based; conditions: chlorocebus sabaeus
# In short: (§1)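 Vero cells grown in MEM or RPMI with 10% FBS, penicillin, streptomycin, glutamine; seeded at 9×10^5 cells/mL, compounds (12.5–200.0 µM) added after 48 h, 24 h exposure. PBS wash, MTT at 0.5 mg/mL final, 1 h 37 °C, formazan dissolved in DMSO, A570 with blank subtraction. Repeated at least three times, four samples per assay.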
# Trypanosoma cruzi [2] = test: Trypanocidal activity against epimastigotes of Trypanosoma cruzi Tulahuen 2 assessed as inhibition of parasite growth after 4 days by trypan blue staining; type: functional, organism-based; conditions: Tulahuen 2, 96 h
# In short: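 Epimastigotes (Tulahuen, Tul 2) from 5-day cultures grown at 28 °C in liver/infusion medium with hemin, started at 1.5–2.5×10^6 cells/mL, exposed 4 days to compounds (typically 1.50–15 or 0.5–2.5 µM), triplicate; benznidazole 2.50–15 µM positive control. Motile cells counted in Neubauer chamber; %I from density change versus untreated; IC50 by linear regression on log concentration.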
# [3] = target: Cruzipain (Trypanosoma cruzi) (UniProt P25779); test: Inhibition of epimastigotes of Trypanosoma cruzi cruzipain using Bz-Pro-Phe-Arg-pNA as substrate at 20 uM by spectrophotometric analysis
# Chain of Cruzipain (Trypanosoma cruzi) (P25779 123-467 limits assumed): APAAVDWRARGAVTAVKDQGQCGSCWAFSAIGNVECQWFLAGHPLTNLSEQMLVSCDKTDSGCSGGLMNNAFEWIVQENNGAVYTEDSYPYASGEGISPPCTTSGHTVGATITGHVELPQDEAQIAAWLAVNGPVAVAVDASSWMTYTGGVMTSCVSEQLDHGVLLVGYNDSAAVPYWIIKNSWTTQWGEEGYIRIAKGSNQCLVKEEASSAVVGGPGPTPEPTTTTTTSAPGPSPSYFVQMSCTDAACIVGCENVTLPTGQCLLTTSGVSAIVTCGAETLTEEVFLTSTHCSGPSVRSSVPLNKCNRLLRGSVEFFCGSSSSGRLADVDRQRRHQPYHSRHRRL
# In short: (§2)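 Cruzipain purified from epimastigote cell-free extract by ConA-Sepharose affinity chromatography. 1 mL reaction: Tris-acetate pH 8.2 (50 µmol), 2-mercaptoethanol (10 µmol), Bz-Pro-Phe-Arg-pNA (0.3 µmol); followed at 410 nm. Compounds added in DMSO; vehicle controls with matching DMSO; E-64 reference inhibitor. Percent inhibition relative to enzyme without drug.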
# Trypanosoma cruzi [4] = test: Trypanocidal activity against amastigotes of Trypanosoma cruzi expressing beta-galactosidase gene infected in mouse J774 cells assessed as inhibition of parasite growth after 7 days; type: functional, organism-based; conditions: J774, 168 h
# In short: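 J774 macrophages, 5×10^3/well, infected with β-galactosidase-expressing blood trypomastigotes (clone C4) at 10:1 parasite:cell for 24 h, washed, then compounds (2–100 µM) in phenol red-free RPMI, duplicates, 7 days. Developed with 1% NP-40 and 100 µM CPRG, 4 h 37 °C, A570; uninfected ± compound wells correct colour. IC50 by linear regression of %I against log concentration.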
# [5] = target: Cruzipain (Trypanosoma cruzi) (UniProt P25779); test: Inhibition of epimastigotes of Trypanosoma cruzi cruzipain using Bz-Pro-Phe-Arg-pNA as substrate at 50 uM by spectrophotometric analysis; in short: as §2
# [6] = target: Cruzipain (Trypanosoma cruzi) (UniProt P25779); test: Inhibition of epimastigotes of Trypanosoma cruzi cruzipain using Bz-Pro-Phe-Arg-pNA as substrate at 10 uM by spectrophotometric analysis; in short: as §2
# Trypanosoma cruzi [7] = test: Inhibition of ergosterol biosynthesis in epimastigotes of Trypanosoma cruzi assessed as ratio of squalene/ergosterol at 25 uM after 24 hrs by TLC analysis (reference value: 0.76); type: functional
# [8] = Cytotoxicity against african green monkey Vero cells after 24 hrs by MTT assay; type: cell-based; conditions: chlorocebus sabaeus; in short: as §1
SMILES,inhibition [3],inhibition [5],inhibition [6],IC50 (Trypanosoma cruzi [1]),Activity (Vero),IC50 (Trypanosoma cruzi [2]),IC50 (Trypanosoma cruzi [4]),Ratio (Trypanosoma cruzi [7]),CC50 at 24 h [8]
Clc1ccc(-c2csc(N/N=C3\CCc4ccccc43)n2)cc1,,,,308 µM,Non-toxic,8.62 µM,,,
c1ccc(-c2csc(N/N=C3\CCc4ccccc43)n2)cc1,,,,> 500 µM,Non-toxic,19 µM,,,
COc1cc2c(cc1OC)/C(=N/Nc1nc(-c3ccccc3)cs1)CC2,,,,195 µM,Non-toxic,10.1 µM,,,
CN(C/C=C/C#CC(C)(C)C)Cc1cccc2ccccc12 [TERBINAFINE],,,,,,,,1.54,
COc1cc2c(cc1OC)/C(=N/Nc1nc(-c3ccc(Cl)cc3)cs1)CC2,,,,404 µM,Non-toxic,7.17 µM,,,
O=C(Cn1ccnc1[N+](=O)[O-])NCc1ccccc1 [BENZNIDAZOLE],,,,30.3 µM,,5.39 µM,,,82.8 µM
Cc1ccc2c(c1)/C(=N/Nc1nc(-c3ccc(Cl)cc3)cs1)CC2,,,,61.1 µM,Non-toxic,8.59 µM,,,
Cc1ccc2c(c1)CC/C2=N\Nc1nc(-c2ccc(Cl)cc2)cs1,,,,372 µM,Non-toxic,7.15 µM,,,
O=[N+]([O-])c1cccc2c1CC/C2=N\Nc1nc(-c2ccc(Cl)cc2)cs1,,,,597 µM,Non-toxic,17.1 µM,,,
Cc1ccc2c(c1)CC/C2=N\Nc1nc(-c2ccccc2)cs1,,,,172 µM,Non-toxic,4.69 µM,,,

# More lines, main results first:
inhibition [3],inhibition [5],inhibition [6],SMILES,IC50 (Trypanosoma cruzi [1]),Activity (Vero),IC50 (Trypanosoma cruzi [2]),IC50 (Trypanosoma cruzi [4]),Ratio (Trypanosoma cruzi [7]),CC50 at 24 h [8]
0%,0%,3%,Cc1ccc2c(c1)/C(=N/Nc1nc(-c3ccccc3)cs1)CC2,22.7 µM,Non-toxic,4.27 µM,3.96 µM,,
0%,0%,3%,Cc1ccc(-c2csc(N/N=C3\CCc4ccc(C)cc43)n2)cc1,49.5 µM,Non-toxic,4.08 µM,0.27 µM,0.8,
0%,0%,3%,Cc1cccc2c1CC/C2=N\Nc1nc(-c2ccccc2)cs1,48.9 µM,Non-toxic,7.08 µM,0.68 µM,,
0%,3%,3%,Cc1cccc2c1CC/C2=N\Nc1nc(-c2ccc(Cl)cc2)cs1,20 µM,Non-toxic,4.53 µM,0.09 µM,1.25,
0%,0%,0%,COc1cc2c(cc1OC)/C(=N/Nc1nc(-c3ccc(C)cc3)cs1)CC2,69.6 µM,Non-toxic,> 15 µM,7.72 µM,,
,,62%,CC(C)C[C@H](NC(=O)[C@H]1O[C@@H]1C(=O)O)C(=O)NCCCCN=C(N)N,,,,,,
2%,0%,4%,Cc1ccc(-c2csc(N/N=C3\CCc4c(C)cccc43)n2)cc1,17.2 µM,Non-toxic,4.36 µM,0.72 µM,2.92,
0%,0%,0%,COc1cccc2c1CC/C2=N\Nc1nc(-c2ccc(Cl)cc2)cs1,19.7 µM,Non-toxic,11.8 µM,0.84 µM,,
5%,5%,8%,Cc1ccc(-c2csc(N/N=C3\CCc4ccccc43)n2)cc1,> 500 µM,Non-toxic,> 15 µM,,0.76,
0%,0%,0%,Cc1ccc(-c2csc(N/N=C3\CCc4cc(C)ccc43)n2)cc1,87 µM,Non-toxic,5.24 µM,1.35 µM,,
